# Test results published in ChEMBL document CHEMBL1148332, “Mitomycin dimers: polyfunctional cross-linkers of DNA” (2004).
# Experiments:
# Nucleic Acid [1] = assay: Concentration of compound required for cross linking 50% of T-7 DNA, Na2S2O4; format: functional
# In short: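 T-7 coliphage DNA (100 μM) with drug at 0.5–15 μM in 0.015 M Tris·HCl, pH 7.4, was deaerated and given a 10-fold molar excess of Na₂S₂O₄ for 60 min under argon. Hoechst 33258 (100 nM) fluorescence (ex 355/em 460 nm) was read before and after heating at 95 °C and chilling. Cross-linked fraction was taken relative to a drug-free control; ICL50 is the concentration giving 50% cross-linked DNA.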
# Tumor Cell line = assay: In vitro anticancer activity against cultured 60 human tumor cell lines; format: functional
# In short: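 NCI screen panel of about 60 human tumor cell lines from nine tissue types. GI50 is the concentration causing 50% growth inhibition, reported as the mean-graph midpoint (mean of the individual cell-line GI50 values).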
# Nucleic Acid [2] = assay: Concentration of compound required for cross linking 50% of pBR322 DNA, Na2S2O4; format: functional
# In short: (§1)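 pBR322 DNA linearized with EcoRI and 3'-end labeled with α-³²P-dATP by Klenow. About 100 ng was mixed with drug at various concentrations in 10 mM sodium phosphate/1 mM EDTA, pH 7.5, argon-deaerated, then reduced with dithionite for 45 min at room temperature. It was then denatured in 30% DMSO strand-separation buffer at 90 °C for 5 min, run on 1% agarose, and the cross-linked fraction quantified by phosphorimaging.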
# Nucleic Acid [3] = assay: Concentration of compound required for cross linking 5% of tyrT DNA, Na2S2O4; format: functional
# In short: (§2)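 The 5'-³²P-labeled 162-bp tyrT DNA fragment (10 ng) was mixed with drug at various concentrations in Tris/EDTA buffer and deaerated with nitrogen. Dithionite was added from a 50 mM stock, and the mix was kept on ice in the dark for 1 h. After ethanol precipitation it was denatured at 94 °C for 4 min and run on an 8% denaturing polyacrylamide gel; cross-linked species were quantified by phosphor screen.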
# Nucleic Acid [4] = assay: Apparent binding constant against calf thymus DNA was determined; format: nucleic-acid assay; conditions: Bos taurus
# Nucleic Acid [5] = assay: Concentration of compound required for cross linking 50% of T-7 DNA, Acid; format: functional
# In short: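 T-7 coliphage DNA was incubated with drug at 5–200 μM in citrate phosphate, 10 mM Na⁺, pH 4.0, aerobically for 4 h. The cross-linked fraction came from Hoechst 33258 fluorescence (ex 355/em 460 nm) read before and after a 95 °C heat and ice chill, relative to a drug-free control; ICL50 is the drug concentration giving 50% cross-linking.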
# Nucleic Acid [6] = assay: Concentration of compound required for cross linking 50% of tyrT DNA, Na2S2O4; format: functional; in short: as §2
# Nucleic Acid [7] = assay: Compound was tested on efficacy of Cross-Linking of pBR322 DNA, acid at 1 uM; format: functional
# In short: (§3)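 The 3'-³²P-labeled, EcoRI-linearized pBR322 DNA was incubated with drug in 10 mM sodium phosphate, pH 4, aerobically for 2 h with no reductant. It was heat-denatured in DMSO strand-separation buffer and separated on 1% agarose, and percent cross-linked DNA was quantified by phosphorimaging.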
# Nucleic Acid [8] = assay: Compound was tested on efficacy of Cross-Linking of tyrT DNA, acid at >400 uM; format: functional
# In short: (§4)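 The labeled 162-bp tyrT DNA fragment was incubated with drug in citrate phosphate, pH 4.0, aerobically for 2 h. It was ethanol-precipitated, denatured at 94 °C for 4 min, and resolved on an 8% denaturing polyacrylamide gel at about 55 °C; cross-linked bands were detected by phosphor screen.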
# Nucleic Acid [9] = assay: Compound was tested on efficacy of Cross-Linking of pBR322 DNA, acid at 40 uM; format: functional; in short: as §3
# Nucleic Acid [10] = assay: Compound was tested on efficacy of Cross-Linking of pBR322 DNA, Na2S2O4; format: functional; in short: as §1
# Nucleic Acid [11] = assay: Compound was tested on efficacy of Cross-Linking of tyrT DNA, acid at a concentration 400 uM; format: functional; in short: as §4
# Nucleic Acid [12] = assay: Concentration of compound required for cross linking 50% T-7 DNA, Acid; format: functional
# In short: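 T-7 coliphage DNA (100 μM) with drug at 5–200 μM in citrate phosphate buffer, 10 mM Na+, pH 4.0, incubated aerobically 4 h. Diluted into 5 mM Tris/0.5 mM EDTA pH 8.0 with 100 nM Hoechst 33258; fluorescence (ex 355/em 460 nm) read before and after heat denaturation (95 °C, 5 min), ice chill and room-temperature renaturation. Cross-linked fraction computed against drug-free controls; ICL50 = drug concentration giving 50% cross-linked DNA.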
Compound,ICL50 (Nucleic Acid [1]) [µM],GI50 (Tumor Cell line) [µM],ICL50 (Nucleic Acid [2]) [µM],ICL5 (Nucleic Acid [3]) [µM],K app (Nucleic Acid [4]) [M⁻¹],ICL50 (Nucleic Acid [5]) [µM],ICL50 (Nucleic Acid [6]),inhibition (Nucleic Acid [7]) [%],Cross linking (Nucleic Acid [8]) [%],Cross linking (Nucleic Acid [9]) [%],ICL50 (Nucleic Acid [10]) [µM],Cross linking (Nucleic Acid [11]) [%],ICL50 (Nucleic Acid [12]) [µM]
CO[C@@]12[C@H](COC(N)=O)C3=C(C(O)=C(C)/C(=N\CCCN(C)CCC/N=C4/C(=O)C5=C(C(O)=C4C)N4CC6NC6[C@]4(OC)[C@@H]5COC(N)=O)C3=O)N1C[C@@H]1N[C@@H]12 (some centres not stated),1.5,2.51,0.5,10,80000,20,150 µM,10,1.8,,,,
CO[C@@]12[C@H](COC(N)=O)C3=C(C(=O)C(C)=C(NCCCCCCCCCCCCNC4=C(C)C(=O)C5=C(C4=O)[C@@H](OC(N)=O)[C@@]4(OC)[C@H]6N[C@H]6CN54)C3=O)N1C[C@@H]1N[C@@H]12,,4.47,1.7,,,,,,,10,,,
CO[C@@]12[C@H](COC(N)=O)C3=C(C(=O)C(C)=C(NCCCCNC4=C(C)C(=O)C5=C(C4=O)[C@@H](OC(N)=O)[C@@]4(OC)[C@H]6N[C@H]6CN54)C3=O)N1C[C@@H]1N[C@@H]12,2.6,69.2,,20,50000,> 200,Infinity,,,< 10,3.8,0.6,
CO[C@@]12[C@H](COC(N)=O)C3=C(C(=O)C(C)=C(N)C3=O)N1C[C@@H]1N[C@@H]12 [MITOMYCIN],10,0.832,,55,17000,,Infinity,,,,,,> 200
